Assay results published in ChEMBL document CHEMBL2151039, “Discovery and development of α7 nicotinic acetylcholine receptor modulators” (J Med Chem, 2011).

How the values were obtained:
[1] = biological target: T1, Neuronal acetylcholine receptor subunit alpha-7 (Homo sapiens, UniProt P36544); experiment: Binding affinity to alpha7 nAChR
[2] = biological target: T1, Neuronal acetylcholine receptor subunit alpha-7; experiment: Agonist activity at alpha7 nAChR at 32 uM; type: functional
[3] = biological target: T2, 5-hydroxytryptamine receptor 3A (Homo sapiens, UniProt P46098); experiment: Binding affinity to 5HT3 receptor
T2 sequence (P46098 whole entry): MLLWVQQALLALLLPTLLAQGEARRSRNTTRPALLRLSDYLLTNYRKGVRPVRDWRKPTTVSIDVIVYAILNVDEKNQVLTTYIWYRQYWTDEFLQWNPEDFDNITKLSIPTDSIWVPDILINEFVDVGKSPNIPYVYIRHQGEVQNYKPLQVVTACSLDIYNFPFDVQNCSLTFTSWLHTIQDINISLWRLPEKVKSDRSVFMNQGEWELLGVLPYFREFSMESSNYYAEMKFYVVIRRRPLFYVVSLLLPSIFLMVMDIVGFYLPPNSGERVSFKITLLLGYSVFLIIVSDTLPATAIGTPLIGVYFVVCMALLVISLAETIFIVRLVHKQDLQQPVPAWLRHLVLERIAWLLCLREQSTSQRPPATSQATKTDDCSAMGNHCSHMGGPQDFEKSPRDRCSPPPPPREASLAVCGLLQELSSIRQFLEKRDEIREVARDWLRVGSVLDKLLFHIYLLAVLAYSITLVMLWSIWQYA

[4] = biological target: T2, 5-hydroxytryptamine receptor 3A; experiment: Inhibition of 5HT3 receptor
[5] = biological target: T1, Neuronal acetylcholine receptor subunit alpha-7; experiment: Agonist activity at alpha7 nAChR; type: functional
[6] = biological target: T1, Neuronal acetylcholine receptor subunit alpha-7; experiment: Binding affinity to human alpha7 nAchR
[7] = biological target: Voltage-gated inwardly rectifying potassium channel KCNH2 (Homo sapiens, UniProt Q12809); experiment: Inhibition of human ERG
[8] = biological target: T1, Neuronal acetylcholine receptor subunit alpha-7; experiment: Agonist activity at human alpha7 nAChR relative to control; type: functional
[9] = biological target: T1, Neuronal acetylcholine receptor subunit alpha-7; experiment: Agonist activity at human alpha7 nAChR; type: functional
[10] = biological target: T3, Neuronal acetylcholine receptor; alpha4/beta2 (Homo sapiens, UniProt P17787+P43681); experiment: Binding affinity to alpha4beta2 nAChR; type: protein-complex assay
[11] = biological target: T4, 5-hydroxytryptamine receptor 3A (Homo sapiens) (UniProt P46098); experiment: Agonist activity at human 5HT3A at 100 uM relative to control; type: functional
T4 sequence (whole entry): T2 sequence (P46098 whole entry)

Mus musculus = experiment: Reversal of apomorphine-induced prepulse inhibition in po dosed mouse; type: functional; conditions: read-out: MED
Method in brief: (§1)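 Prepulse inhibition disrupted by apomorphine in mice and in rats. Test drug given orally. Reversal reported as minimum effective dose (MED), in mg/kg po.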

[12] = Inhibition of non-selective opioid receptor
Rattus norvegicus [13] = experiment: Cognitive enhancing effect in po dosed rat short-term working memory by novel object recognition paradigm; type: functional; conditions: read-out: MED
Rattus norvegicus [14] = experiment: Reversal of apomorphine-induced prepulse inhibition in po dosed rat; type: functional; conditions: read-out: MED; method in brief: as §1
[15] = Inhibition of sodium channel site 2
[16] = biological target: T1, Neuronal acetylcholine receptor subunit alpha-7; experiment: Agonist activity at human alpha7 nAChR expressed in Xenopus oocytes relative to acetylcholine; type: functional, cell-based; conditions: Oocyte
[17] = biological target: T5, 5-hydroxytryptamine receptor 3A (Mus musculus) (UniProt P23979); experiment: Binding affinity to mouse 5HT3 receptor at 10 uM by radioligand binding assay
T5 sequence (whole entry): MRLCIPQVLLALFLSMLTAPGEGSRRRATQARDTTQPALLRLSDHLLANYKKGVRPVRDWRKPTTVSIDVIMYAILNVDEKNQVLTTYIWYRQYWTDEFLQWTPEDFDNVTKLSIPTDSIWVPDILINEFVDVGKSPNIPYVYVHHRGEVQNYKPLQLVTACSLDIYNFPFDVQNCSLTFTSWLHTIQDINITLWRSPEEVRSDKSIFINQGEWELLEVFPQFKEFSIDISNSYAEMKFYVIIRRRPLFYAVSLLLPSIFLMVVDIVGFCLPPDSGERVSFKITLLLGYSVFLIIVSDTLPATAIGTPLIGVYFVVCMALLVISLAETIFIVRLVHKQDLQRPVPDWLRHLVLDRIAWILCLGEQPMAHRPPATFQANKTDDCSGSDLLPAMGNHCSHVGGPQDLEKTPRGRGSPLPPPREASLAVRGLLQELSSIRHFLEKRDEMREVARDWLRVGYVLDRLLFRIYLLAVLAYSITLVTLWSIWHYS

[18] = biological target: T4, 5-hydroxytryptamine receptor 3A (Homo sapiens); experiment: Binding affinity to human 5HT3 receptor at 10 uM by radioligand binding assay
Cytochrome P450 2D6 = Cytochrome P450 2D6 (Homo sapiens, UniProt P10635); experiment: Inhibition of CYP2D6; type: ADME
[19] = biological target: T1, Neuronal acetylcholine receptor subunit alpha-7; experiment: Displacement of [3H]A-585539 from alpha7 nAChR human cortex
[20] = biological target: T6, Neuronal acetylcholine receptor subunit alpha-7 (Rattus norvegicus, UniProt Q05941); experiment: Displacement of [3H]A-585539 from alpha7 nAChR rat cortex
[21] = biological target: T6, Neuronal acetylcholine receptor subunit alpha-7; experiment: Agonist activity at rat alpha7 nAchR expressed in Xenopus oocyte; type: functional
[22] = biological target: T1, Neuronal acetylcholine receptor subunit alpha-7; experiment: Agonist activity at human alpha7 nAChR expressed in Xenopus oocyte; type: functional
[23] = biological target: Neuronal acetylcholine receptor subunit alpha-7 (Rattus norvegicus) (UniProt Q05941); experiment: Agonist activity at rat alpha7 nAchR expressed in Xenopus oocyte relative to acetylcholine; type: functional
[24] = biological target: T1, Neuronal acetylcholine receptor subunit alpha-7; experiment: Displacement of [3H]-MLA from alpha7 nAChR
[25] = biological target: T6, Neuronal acetylcholine receptor subunit alpha-7; experiment: Binding affinity to alpha7 nAChR in rat hippocampal membranes; type: cell membranes, Hippocampus
[26] = biological target: T3, Neuronal acetylcholine receptor; alpha4/beta2; experiment: Binding affinity to human alpha4beta2 nAChR; type: protein-complex assay
[27] = biological target: T2, 5-hydroxytryptamine receptor 3A; experiment: Binding affinity to human 5HT3A receptor
[28] = biological target: T1, Neuronal acetylcholine receptor subunit alpha-7; experiment: Antagonist activity at alpha7 nAChR assessed as amplitude of acetylcholine evoked currents; type: functional
[29] = biological target: T3, Neuronal acetylcholine receptor; alpha4/beta2; experiment: Antagonist activity at alpha4beta2 nAChR assessed as amplitude of acetylcholine evoked currents; type: functional
[30] = biological target: Neuronal acetylcholine receptor; alpha3/beta4 (Homo sapiens, UniProt P30926+P32297); experiment: Antagonist activity at alpha3beta4 nAChR assessed as amplitude of acetylcholine evoked currents; type: functional
Sequence of Neuronal acetylcholine receptor; alpha3/beta4 (P30926 whole entry): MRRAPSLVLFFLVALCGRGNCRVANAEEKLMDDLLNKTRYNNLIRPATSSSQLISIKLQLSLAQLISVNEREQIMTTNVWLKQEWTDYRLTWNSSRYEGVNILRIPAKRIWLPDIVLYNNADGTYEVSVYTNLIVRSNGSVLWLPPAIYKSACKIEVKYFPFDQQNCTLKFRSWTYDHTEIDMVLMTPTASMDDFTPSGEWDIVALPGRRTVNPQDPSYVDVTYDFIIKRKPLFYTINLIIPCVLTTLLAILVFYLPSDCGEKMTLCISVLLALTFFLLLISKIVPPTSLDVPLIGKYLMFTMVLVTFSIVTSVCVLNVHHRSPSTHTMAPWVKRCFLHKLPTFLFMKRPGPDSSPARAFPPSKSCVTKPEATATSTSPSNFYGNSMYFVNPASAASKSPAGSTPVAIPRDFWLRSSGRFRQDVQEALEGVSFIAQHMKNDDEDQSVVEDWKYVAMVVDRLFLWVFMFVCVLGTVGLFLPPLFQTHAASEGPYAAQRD
Sequence of Neuronal acetylcholine receptor; alpha3/beta4 (P32297 whole entry): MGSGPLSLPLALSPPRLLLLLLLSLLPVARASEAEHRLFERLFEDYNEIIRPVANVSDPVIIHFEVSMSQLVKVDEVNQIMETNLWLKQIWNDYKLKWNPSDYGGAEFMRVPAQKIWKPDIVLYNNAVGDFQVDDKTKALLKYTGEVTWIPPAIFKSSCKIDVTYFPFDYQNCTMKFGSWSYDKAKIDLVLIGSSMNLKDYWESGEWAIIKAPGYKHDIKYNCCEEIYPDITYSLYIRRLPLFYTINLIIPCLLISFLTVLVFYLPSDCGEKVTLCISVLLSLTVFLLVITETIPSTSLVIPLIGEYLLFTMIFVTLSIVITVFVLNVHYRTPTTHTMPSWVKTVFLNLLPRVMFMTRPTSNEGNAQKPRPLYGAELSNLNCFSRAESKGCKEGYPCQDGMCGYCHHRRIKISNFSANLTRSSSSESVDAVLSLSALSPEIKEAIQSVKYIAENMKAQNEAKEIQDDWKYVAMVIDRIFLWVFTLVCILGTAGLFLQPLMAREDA

T3 sequence (P17787 whole entry): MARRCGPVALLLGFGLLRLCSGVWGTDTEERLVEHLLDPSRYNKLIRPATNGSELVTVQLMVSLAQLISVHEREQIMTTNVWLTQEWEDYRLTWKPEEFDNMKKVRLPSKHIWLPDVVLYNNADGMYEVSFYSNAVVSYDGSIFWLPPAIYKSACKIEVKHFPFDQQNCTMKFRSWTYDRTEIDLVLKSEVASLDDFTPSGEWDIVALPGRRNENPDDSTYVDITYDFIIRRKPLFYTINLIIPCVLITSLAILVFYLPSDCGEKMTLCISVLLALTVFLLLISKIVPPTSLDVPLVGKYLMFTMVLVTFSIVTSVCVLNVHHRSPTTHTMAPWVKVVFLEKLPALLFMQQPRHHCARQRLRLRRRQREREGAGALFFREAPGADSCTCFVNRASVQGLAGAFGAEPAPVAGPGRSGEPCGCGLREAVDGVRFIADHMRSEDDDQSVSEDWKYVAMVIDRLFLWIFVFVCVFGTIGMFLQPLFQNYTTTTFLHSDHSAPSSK
T3 sequence (P43681 whole entry): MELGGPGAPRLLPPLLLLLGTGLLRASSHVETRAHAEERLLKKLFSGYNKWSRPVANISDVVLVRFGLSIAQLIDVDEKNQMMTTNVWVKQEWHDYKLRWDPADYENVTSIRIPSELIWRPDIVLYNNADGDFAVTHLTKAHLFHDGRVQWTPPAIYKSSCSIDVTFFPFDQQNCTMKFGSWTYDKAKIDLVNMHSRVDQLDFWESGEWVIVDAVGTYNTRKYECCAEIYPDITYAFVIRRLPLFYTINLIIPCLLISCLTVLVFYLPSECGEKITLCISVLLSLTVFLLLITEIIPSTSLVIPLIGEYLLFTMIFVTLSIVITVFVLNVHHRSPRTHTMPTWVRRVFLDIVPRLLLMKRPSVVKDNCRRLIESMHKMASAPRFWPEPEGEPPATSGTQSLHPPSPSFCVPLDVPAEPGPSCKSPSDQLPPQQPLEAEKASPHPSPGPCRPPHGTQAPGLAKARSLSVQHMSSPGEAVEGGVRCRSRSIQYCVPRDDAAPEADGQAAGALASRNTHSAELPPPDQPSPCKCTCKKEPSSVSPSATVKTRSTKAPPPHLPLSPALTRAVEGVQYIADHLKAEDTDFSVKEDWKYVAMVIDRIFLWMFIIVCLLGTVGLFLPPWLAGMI
T6 sequence (Q05941 whole entry): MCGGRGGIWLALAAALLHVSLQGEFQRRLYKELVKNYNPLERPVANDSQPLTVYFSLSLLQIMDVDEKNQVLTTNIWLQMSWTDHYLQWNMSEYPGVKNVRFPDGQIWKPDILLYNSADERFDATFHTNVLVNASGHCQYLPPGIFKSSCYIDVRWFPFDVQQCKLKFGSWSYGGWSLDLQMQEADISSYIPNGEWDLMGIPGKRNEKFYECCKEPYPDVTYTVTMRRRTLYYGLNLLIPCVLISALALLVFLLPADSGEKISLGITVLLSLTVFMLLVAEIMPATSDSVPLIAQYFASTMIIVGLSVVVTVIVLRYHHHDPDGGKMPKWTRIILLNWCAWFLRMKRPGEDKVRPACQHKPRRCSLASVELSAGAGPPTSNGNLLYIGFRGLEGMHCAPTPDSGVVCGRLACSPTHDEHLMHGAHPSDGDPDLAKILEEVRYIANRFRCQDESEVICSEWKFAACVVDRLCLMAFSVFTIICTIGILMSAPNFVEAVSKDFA
T1 sequence (P36544 whole entry): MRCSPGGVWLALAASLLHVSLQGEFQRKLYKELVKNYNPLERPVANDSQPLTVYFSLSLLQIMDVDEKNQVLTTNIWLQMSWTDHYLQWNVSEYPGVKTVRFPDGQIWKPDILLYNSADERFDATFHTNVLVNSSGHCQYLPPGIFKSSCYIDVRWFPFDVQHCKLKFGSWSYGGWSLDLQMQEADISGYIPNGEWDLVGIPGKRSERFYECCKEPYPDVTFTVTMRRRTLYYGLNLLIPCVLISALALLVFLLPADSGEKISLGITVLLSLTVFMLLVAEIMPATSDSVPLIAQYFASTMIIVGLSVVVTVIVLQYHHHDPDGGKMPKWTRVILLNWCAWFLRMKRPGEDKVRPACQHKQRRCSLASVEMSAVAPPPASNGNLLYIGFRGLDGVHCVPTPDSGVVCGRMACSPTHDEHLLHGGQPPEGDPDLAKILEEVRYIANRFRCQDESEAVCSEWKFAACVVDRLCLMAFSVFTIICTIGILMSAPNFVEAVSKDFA
Sequence of Voltage-gated inwardly rectifying potassium channel KCNH2 (Q12809 whole entry): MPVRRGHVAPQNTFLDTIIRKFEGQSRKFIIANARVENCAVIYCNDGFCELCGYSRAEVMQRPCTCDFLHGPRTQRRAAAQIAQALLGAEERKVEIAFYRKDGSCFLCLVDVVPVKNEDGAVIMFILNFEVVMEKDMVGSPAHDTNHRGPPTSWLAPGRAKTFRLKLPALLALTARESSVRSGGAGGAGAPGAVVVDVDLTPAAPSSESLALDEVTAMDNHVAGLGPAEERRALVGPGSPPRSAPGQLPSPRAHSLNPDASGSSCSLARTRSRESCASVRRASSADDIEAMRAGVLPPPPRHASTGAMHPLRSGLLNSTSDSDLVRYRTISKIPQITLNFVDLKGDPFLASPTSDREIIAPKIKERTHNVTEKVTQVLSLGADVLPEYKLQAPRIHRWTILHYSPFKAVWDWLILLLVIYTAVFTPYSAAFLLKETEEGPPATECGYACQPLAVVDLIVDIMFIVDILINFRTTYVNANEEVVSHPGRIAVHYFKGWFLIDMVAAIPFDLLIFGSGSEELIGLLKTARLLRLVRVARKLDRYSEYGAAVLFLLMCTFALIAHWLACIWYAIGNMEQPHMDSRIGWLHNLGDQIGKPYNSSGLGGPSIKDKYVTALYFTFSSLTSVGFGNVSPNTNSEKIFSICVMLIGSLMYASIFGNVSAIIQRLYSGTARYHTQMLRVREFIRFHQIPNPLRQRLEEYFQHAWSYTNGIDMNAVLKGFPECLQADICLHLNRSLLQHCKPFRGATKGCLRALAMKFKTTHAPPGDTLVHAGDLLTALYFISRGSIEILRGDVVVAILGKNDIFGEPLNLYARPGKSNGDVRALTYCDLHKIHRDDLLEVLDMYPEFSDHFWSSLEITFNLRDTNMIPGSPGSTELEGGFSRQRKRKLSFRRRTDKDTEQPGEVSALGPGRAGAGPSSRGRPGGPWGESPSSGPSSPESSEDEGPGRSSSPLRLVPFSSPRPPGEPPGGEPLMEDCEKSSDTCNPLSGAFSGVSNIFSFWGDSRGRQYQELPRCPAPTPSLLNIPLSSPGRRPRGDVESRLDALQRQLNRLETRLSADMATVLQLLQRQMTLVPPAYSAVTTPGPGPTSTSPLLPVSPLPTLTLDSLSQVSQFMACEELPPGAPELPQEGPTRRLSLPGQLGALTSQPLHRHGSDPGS
Sequence of Neuronal acetylcholine receptor subunit alpha-7 (Rattus norvegicus) (Q05941 whole entry): as the sequence (Q05941 whole entry) above
Sequence of Cytochrome P450 2D6 (P10635 whole entry): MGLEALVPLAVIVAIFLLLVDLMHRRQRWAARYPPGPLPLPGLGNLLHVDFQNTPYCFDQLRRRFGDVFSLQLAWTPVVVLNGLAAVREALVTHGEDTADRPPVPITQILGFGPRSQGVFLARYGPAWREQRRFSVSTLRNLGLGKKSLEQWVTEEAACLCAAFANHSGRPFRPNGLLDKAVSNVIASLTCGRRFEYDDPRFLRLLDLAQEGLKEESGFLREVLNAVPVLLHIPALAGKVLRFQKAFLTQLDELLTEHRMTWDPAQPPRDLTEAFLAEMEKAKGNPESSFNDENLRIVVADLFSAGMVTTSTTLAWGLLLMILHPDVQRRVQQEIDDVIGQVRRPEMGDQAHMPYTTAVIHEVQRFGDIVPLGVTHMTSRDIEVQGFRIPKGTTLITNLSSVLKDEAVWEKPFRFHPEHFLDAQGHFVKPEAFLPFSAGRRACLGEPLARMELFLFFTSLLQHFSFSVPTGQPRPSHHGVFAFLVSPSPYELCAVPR

Compound: O=C(Nc1ccc(Br)cc1)OC1CN2CCC1CC2 (centres undefined)
- Ki [1]: 167 nM
- Activity [2]: 90%

Compound: O=C1O[C@]2(CN3CCC2CC3)CN1c1ccc(Cl)s1
- Ki [1]: 9 nM

Compound: O=C(N[C@H]1CN2CCC1CC2)c1ccc2ccsc2c1
- Ki [3]: 174 nM
- IC50 [4]: 188 nM
- Ki [1]: 2.1 nM
- EC50 [5]: 48 nM

Compound: c1cc(-c2cnc3c(c2)C[C@@]2(CN4CCC2CC4)O3)co1
- Ki [6]: 0.03 nM
- IC50 [7]: 1600 nM
- Emax [8]: 40%
- EC50 [9]: 470 nM

Compound: CN1CC2CN(c3ccc(-c4ccccc4)nc3)CC2C1 (centres undefined)
- Ki [10]: 28000 nM
- Ki [1]: 9.6 nM

Compound: O=C(NCCCCN1CCCCC1)Nc1ccc(-c2cccnc2)cc1
- EC50 [5]: 120 nM

Compound: O=C(N[C@@H]1C2CCN(CC2)[C@H]1Cc1cccnc1)c1cc2ccccc2o1 [BRADANICLINE]
- Emax [11]: 15%
- minimal effective dose (Mus musculus): 0.3 mg/kg
- Ki [12]: 13000 nM
- inhibition ([12]; concentration not given here): 58%
- minimal effective dose (Rattus norvegicus [13]): 0.3 mg/kg
- minimal effective dose (Rattus norvegicus [14]): 0.3 mg/kg
- Ki [15]: 13000 nM
- inhibition ([15]; concentration not given here): 79%
- Emax [16]: 100%
- inhibition [17]: 59%
- inhibition [18]: 25%

Compound: O=C1O[C@]2(CN3CCC2CC3)CN1c1ccc2sccc2c1
- IC50 (Cytochrome P450 2D6): > 30000 nM
- Ki [1]: 28 nM

Compound: c1cc2cc(-c3ccc(O[C@H]4CN5CCC4CC5)nn3)ccc2[nH]1 [ABT-107]
- Ki [19]: 0.2 nM
- Ki [20]: 0.2 nM
- EC50 [21]: 50 nM
- Emax [16]: 80%
- EC50 [22]: 50 nM
- Emax [23]: 80%
- inhibition [18]: 4%
- Ki [24]: 7 nM

Compound: c1ccc2oc(N3CCN4CCC3CC4)nc2c1
- Ki [3]: 13 nM
- Ki [1]: 22.5 nM
- Activity [2]: 183%

Compound: O=C(N[C@H]1CN2CCC1CC2)c1ccc2ccoc2c1
- Ki [3]: 310 nM
- IC50 [4]: 962 nM
- Ki [1]: 12.5 nM
- EC50 [5]: 86 nM

Compound: O=C(N[C@H]1CN2CCC1CC2)c1cc2cccc(Cl)c2s1 [ENCENICLINE]
- IC50 [3]: 299 nM

Compound: c1cncc(C2CCC3CCN2CC3)c1 (centres undefined)
- Ki [25]: 11 nM
- Emax [16]: 100%
- EC50 [22]: 440 nM
- inhibition [18]: < 50%

Compound: c1cnc2c(c1)C[C@@]1(CN3CCC1CC3)O2 [AZD0328]
- Ki [26]: 140 nM
- Emax [8]: 58%
- EC50 [9]: 340 nM
- Ki [27]: 12 nM

Compound: CN1CC2CN(c3ccc(-c4ccc5[nH]ccc5c4)nn3)CC2C1 (centres undefined)
- Ki [10]: > 20000 nM
- Ki [1]: 0.24 nM
- EC50 [5]: 320 nM

Compound: C=CC[C@@H]1CC[C@@H](CC)[C@@H]2CCCCN12
- IC50 [28]: 600 nM
- IC50 [29]: 5200 nM
- IC50 [30]: 8800 nM

Compound: O=C(N[C@H]1CN2CCC1CC2)c1ccc2cc[nH]c2c1
- EC50 [5]: 100 nM

Compound: O=C(CCCCN1CCCCC1)Nc1ccc(-c2cccnc2)cc1
- EC50 [5]: 350 nM
